# Source: PubChem BioAssay (The Scripps Research Institute Molecular Screening Center)
# Most compounds without a hit are left out; they make up all but 2.3% or so of the library.
# V1aR counter: V1a receptor agonism, counter-screen for OXTR agonists; P37288; CHO-V1R cells, Fluo-8 calcium fluorescence, agonist mode; 0% DMSO, 100% 3 nM vasopressin; activation, % at 3 µM; 320,000 tested, 0.25% active; AID 2797;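 active = activation above the mean activation of all tested compounds plus 3 SD, per screening run, cut at about 20% in these data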;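 note: signal is peak over basal fluorescence ratio across a 100 second FLIPR read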
# TAAR1 antagonist: antagonists of human TAAR1. inhibition, % at 3 µM. Q96RJ0. AID 624466. CHO RD-HGA16 TAAR1, Fluo-8 calcium fluorescence, antagonist. 360,000 tested, 1.5% active;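 active = inhibition above a per-plate cutoff, the mean inhibition of test compounds on that plate plus 3 SD, cut at about 49% in these data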;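 note: 0% = DMSO plus EC80 beta-PEA response and 100% = DMSO alone without agonist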
# Target sequence (Q96RJ0 whole entry, looked up): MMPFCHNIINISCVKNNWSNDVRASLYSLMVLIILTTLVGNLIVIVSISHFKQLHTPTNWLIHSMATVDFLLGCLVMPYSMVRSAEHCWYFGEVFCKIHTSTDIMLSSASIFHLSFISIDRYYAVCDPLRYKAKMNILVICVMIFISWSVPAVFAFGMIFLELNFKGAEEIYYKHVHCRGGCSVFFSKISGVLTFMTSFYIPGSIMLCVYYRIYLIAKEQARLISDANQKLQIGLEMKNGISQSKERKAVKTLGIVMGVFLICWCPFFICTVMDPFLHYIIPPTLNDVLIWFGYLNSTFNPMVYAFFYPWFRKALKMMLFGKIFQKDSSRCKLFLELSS
#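 test system = CHO RD-HGA16 cells bearing hTAAR1 | replication = singlicate | controls = DMSO-only wells and EC80 β-PEA-stimulated wells | reagent = EC80 β-phenethylamine stimulus | read-out basis = percent inhibition of PEA-evoked calcium signal, max/basal emission ratio | schedule = seeding 17-24 h prior, 75-min 37 °C, 30-min RT dye loading | signal = kinetic Fluo-8 calcium fluorescence measurement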
# OXTR agonist: activates the human oxytocin receptor | P30559 | 320,000 tested, 0.32% active | AID 2435 | CHO-OTR cells, Fluo-8 calcium fluorescence; normalized: DMSO 0%, oxytocin 100% | activation, % at 3 µM;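 active = activation above the mean of all tested compounds plus 3 SD, cutoff set per screening run, cut at about 20% in these data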;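 note: peak over basal fluorescence ratio from a 100 s FLIPR kinetic read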
# TAAR1 agonist: agonists of human TAAR1. activation, % at 3 µM. 360,000 tested, 0.99% active. CHO RD-HGA16 TAAR1, Fluo-8 calcium fluorescence; vehicle wells 0%, saturating PEA agonist 100%. AID 624467;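 active = activation above the mean activation of all test compounds in the run plus 3 SD, cut at about 38% in these data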
#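 test system = CHO RD-HGA16 cells carrying human TAAR1 plus Gα16 | schedule = 17-24 h seeding, 75 min 37 °C dye, 30 min RT | compound dosing = 3 µM single concentration | control set = DMSO and PEA EC100 | replicates = n 1 | signal = Fluo-8 fluorescence, 5 s baseline then 140 s kinetic read | measure = percent activation vs PEA EC100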
# OXTR potentiator: potentiates the human oxytocin receptor response; P30559; CHO-OTR cells, Fluo-8 calcium fluorescence, potentiator mode; 0% = oxytocin EC15, 100% = EC100; activation, % at 3 µM; 320,000 tested, 0.061% active;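 active = activation above that plate's cutoff, the mean activation of tested compounds plus 3 SD, cut at about 6.6% in these data, passing the limit was not always enough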;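 note: 100% uses oxytocin at 75 nM as the full agonist control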
#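 Assay system: CHO cell line stably expressing human OTR. Reagent: EC15 oxytocin agonist. Dosing: single dose, 3.0 µM nominal final compound concentration. Timing: compound 6 min at room temperature before oxytocin, 100 s read. Signal: kinetic Fluo-8 calcium fluorescence. Controls: oxytocin EC15 low and EC100 high.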
# TAAR1 nonsel count: nonselective antagonism, TAAR1 counter-screen. inhibition, % at 3 µM. counterscreen cell line, calcium fluorescence, antagonist mode. shares compounds with TAAR1 antagonist. 2,400 tested, 77% active. AID 651780; in the data active = inhibition above about 22%;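 note: CHO-Ga16 host cells stimulated with ATP at an EC80 level; 0% = agonist EC80 plus vehicle and 100% = vehicle without agonist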
# TAAR1 antag conf: confirmation of human TAAR1 antagonists; shares compounds with TAAR1 antagonist; TAAR1-expressing cells, fluorescence antagonist read-out; 2,400 tested, 40% active; AID 651785; inhibition, % at 3 µM; in the data active = inhibition above about 49%;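 note: CHO-Ga16 host cells challenged with agonist PEA near its EC80; 0% = agonist at EC80 plus vehicle and 100% = vehicle with no agonist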
# Ga16 nonsel ag: counter-screen for TAAR1 antagonists: nonselective Ga16 agonists; Ga16-expressing cells, calcium fluorescence, agonist counterscreen; 2,400 tested, 18% active; activation, % at 3 µM; AID 651953; shares compounds with TAAR1 antagonist; in the data active = activation above about 12%;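 note: 0% = vehicle wells and 100% = saturating stimulus response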
# TAAR1 ag counter: TAAR1 agonism, antagonist counter-screen; shares compounds with TAAR1 antagonist; hTAAR1 cell line, fluorescence activation, agonist mode; activation, % at 3 µM; 2,400 tested, 2% active; AID 651955; in the data active = activation above about 37%;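 note: CHO cells stably expressing TAAR1 with calcium dye readout; 0% = DMSO vehicle and 100% = full agonist response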
# Starred values were filed as active, the others as inactive; . = not tested or not shown.
SMILES,V1aR counter,TAAR1 antagonist,OXTR agonist,TAAR1 agonist,OXTR potentiator,TAAR1 nonsel count,TAAR1 antag conf,Ga16 nonsel ag,TAAR1 ag counter
C[C@@H]1CN([C@H](C)CO)C(=O)c2ccccc2-c2ccccc2CO[C@@H]1CN(C)C(=O)Nc1ccccc1,.,1.9,.,0.3,.,.,.,.,.
Cc1cc(C)c(S(=O)(=O)N2CCCOC2CNC(=O)C(=O)NCCc2c[nH]c3ccccc23)c(C)c1 (configuration not stated),6.6,75.5*,14.4,32.2,-16.3,52.2*,67.8*,18.4*,23.6
O=C(NCCCCc1ccccc1)c1cccc(NC(=O)C2CCCCC2)c1,.,61.1*,.,5.7,.,29.8*,36.1,7.6,4.5
COc1ccccc1NC(=O)Cn1nnc(-c2ccccc2NC(=O)c2ccco2)n1,2.5,55.6*,0.2,12.6,-16.7,21.2,35.2,8.7,13.1
COc1cc(/C=C2\CCC/C(=C\c3ccc(O)c(OC)c3)C2=O)ccc1O,1.2,52.7*,3.1,13.8,-18.6,35.4*,48.5,7.2,14.3
Cc1cc(CNC(=O)COc2ccccc2)c2ccccc2n1,.,-11.9,.,2.5,.,.,.,.,.
O=C(NCCc1ccccc1)C1(c2ccccc2)CCCC1,-1.7,-5.2,-1.7,22.6,1.0,.,.,.,.
C[C@H](O)[C@@H]1C(=O)N2CCc3c([nH]c4cccc(-c5ccccc5)c34)[C@@H]2C[C@@H]1N(C)CC1CCCCC1,.,12.2,.,0.8,.,.,.,.,.
C=CCON1C(=O)C(=O)N(OCC=C)[C@H]2CCCC[C@H]21,-0.4,-40.9,0.3,0.8,-3.1,.,.,.,.
CCn1cc(CCC(=O)Nc2ccc(Oc3cccnc3)cc2)c2ccccc21,.,23.0,.,0.3,.,.,.,.,.
CN(C)CC(C(=O)c1ccccc1)c1ccccc1 (configuration not stated),-1.3,9.9,-2.3,1.1,-9.6,.,.,.,.
O=C(N/N=C1\C2CN3CCN(C2)CC1(c1ccccc1)C3)c1ccc(F)cc1,-0.2,-4.8,0.0,1.8,-3.8,.,.,.,.
CCOC(=O)C1=CN(Cc2cccc(-c3ccc(Cl)nc3)c2)S(=O)(=O)N(C)C1C (configuration not stated),.,62.6*,.,4.8,.,10.6,21.9,1.6,3.5
CCc1ccc(OCCNC(=O)c2ccccc2SCc2ccc(F)cc2)cc1,2.6,53.8*,2.4,15.4,-0.9,25.9*,35.7,3.4,2.0
CCOC(=O)c1cc(-c2nnc(SCC(=O)Nc3ccc(F)cc3)o2)c(C)nc1C,0.5,54.5*,-0.8,9.4,-2.3,18.3,30.7,5.4,3.3
O=C(Nc1ccc(N2CCOCC2)cc1)c1cc(-c2ccncc2)nc2ccccc12,0.6,22.3,-0.1,10.5,-4.0,.,.,.,.
O=C(Nc1ccc(C(=O)c2ccccc2)cc1)c1ccccc1,3.4,41.3,2.9,9.5,-14.2,.,.,.,.
O=C(Nc1ccc(Cl)cc1)N(Cc1cccs1)Cc1cccs1,3.9,70.9*,-0.5,14.4,-16.0,29.4*,45.4,4.6,1.2
Cc1cc(C)c(S(=O)(=O)N2CCN(C(=O)c3c(C)nn(-c4ccccc4)c3Cl)CC2)c(C)c1,.,67.7*,.,13.4,.,34.5*,46.0,8.3,4.5
CCN(CC)S(=O)(=O)c1cccc(C(=O)OCC(=O)c2ccc3c(c2)NC(=O)CO3)c1,7.7,71.2*,18.2,19.3,-13.6,42.5*,61.4*,15.3*,12.1
CCOc1ccc(Br)cc1CC(=O)O,-0.4,-1.5,-0.7,5.4,-8.4,.,.,.,.
O=C(NCc1ccccc1)C1=C[C@@H](c2coc3ccccc3c2=O)C[C@@H](OCc2ccc(CO)cc2)O1,-1.2,52.0*,-2.4,13.5,-9.7,17.6,21.3,1.7,-1.6
CC(C)(C)N(Cc1ccccc1)C(=O)COC(=O)c1ccccc1SCC(=O)N1CCCC1,1.1,61.2*,-1.4,6.2,-3.9,20.7,42.5,8.9,10.6
Cn1c(CCN2CCCC2)nc2cc(NS(=O)(=O)c3ccc(Cl)cc3)ccc21,15.4,14.7,12.8,11.2,-7.8,.,.,.,.
